According to ChEMBL document CHEMBL5506013, “Mitochondria-Selective Dicationic Small-Molecule Ligand Targeting G-Quadruplex Structures for Human Colorectal Cancer Therapy” (J Med Chem, 2024):
The source made the active and inactive calls. No cut-off for these calls is given here.

Columns and labels:
[1] = Toxicity in BALB/c nude mouse assessed as change in body weight at 5 mg/kg, iv administered every two days for 16 days; assay type: organism-based; conditions: in vivo, 384 h, time 16 day
Outline: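 Male Balb/c nude mice bearing HCT116 xenografts, 6 per group, given PBS or ligand 5 mg/kg intravenously every two days. Body weight tracked over 16 days.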

[2] = Toxicity in BALB/c nude mouse assessed as change in mean red blood cell volume at 5 mg/kg, iv administered every two days for 16 days; assay type: organism-based; conditions: in vivo, 384 h, time 16 day
Outline: (§1)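 HCT116 xenograft-bearing male Balb/c nude mice (6/group) dosed iv at 5 mg/kg every two days or with PBS. Whole blood collected at sacrifice on day 16 for hematology parameters.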

[3] = Drug localization in human HCT-116 cells transfected with Cy5-mito 0.5-16 G4 DNA at 4 uM incubated for 1 hr by hoechst33342 staining based analysis; assay type: ADME, cell-based; conditions: hct-116, 1 h
Outline: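 HCT116 cells transfected with Cy5-labelled DNA (excitation 635 nm) for 24 h. Ligand 4 uM added for 1 h, then Hoechst33342 1 uM for 30 min. Colocalization of ligand with Cy5 quantified by Pearson r from confocal images.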

HCT-116 [4] = assay: Antitumor activity against human HCT-116 cells xenografted in Balb/c nude mouse model assessed as reduction in tumor weight at 5 mg/kg, iv administered every two days for 16 days relative to control; assay type: functional; set-up: scale not given: the % may be the effect or the level left; conditions: time 16 day
Outline: (§2)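 Male Balb/c nude mice carrying HCT116 xenografts, 6 per group. Dosing was intravenous every two days at 5 mg/kg, with a PBS-injected control group. Body weight and tumour growth were tracked. Tumours were excised and weighed after 16 days.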

HCT-116 [5] = assay: Downregulation of ND3 protein level in human HCT-116 cells at upto 4 uM incubated for 48 hrs by Western blot analysis; assay type: functional, cell-based
HCT-116 [6] = assay: Inhibition of cell migration in human HCT-116 cells at upto 4 uM measured after 72 hrs by transwell assay relative to control; assay type: functional; conditions: up to 4 µM
Outline: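 Transwell migration of HCT116 cells treated for 72 h at 0, 1, 2 or 4 uM, imaged at 100x and quantified; mean ± SD.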

HCT-116 [7] = assay: Induction of cell senescence in human HCT-116 cells assessed by increase SA-beta-Gal positive cells at upto 4 uM measured after 72 hrs by SA-bet-gal assay
Quadruplex DNA [8] = assay: Binding affinity to mito 81 G4 DNA (unknown origin) assessed as increase in fluorescence intensity by fluorescence spectrophotometric analysis; assay type: nucleic-acid assay
Outline: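 Fluorescence titration in buffer. Ligand at 5 uM mixed with 20 uM pre-annealed DNA (95 °C for 10 min, slow cooling). Emission collected at 550-800 nm and monitored at 650 nm. Result reported as fold enhancement F/F0 over ligand alone.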

[9] = Drug localization in human HCT-116 cells by measuring red foci at 4 uM incubated for 1 hr in presence of RNA by hoechst33342 staining based analysis; assay type: ADME, cell-based; conditions: hct-116, 1 h
Outline: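 Live HCT116 cells loaded with ligand 4 uM for 1 h and Hoechst33342 1 uM for 30 min, then fixed. Fixed cells digested with 200 units DNase I or RNase A for 3 h. Red foci imaged by confocal microscopy in 100 cells. Mean ± SEM, t test.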

HCT-116 [10] = assay: Induction of morphological changes in human HCT-116 cells at 4 uM by microscopy based analysis; assay type: functional, cell-based
Outline: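 HCT116 and HFF1 cells treated with ligand at 4 uM alongside untreated controls. Morphology examined by microscopy at 100x.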

Quadruplex DNA [11] = assay: Binding affinity to Mito 78 G4 DNA (unknown origin) assessed as increase in CD signal at 5 uM at 290 nMby circular dichroism spectroscopic analysis; assay type: nucleic-acid assay
[12] = Drug localization in human HCT-116 cells by measuring red foci at 4 uM incubated for 1 hr in presence of FCCP by hoechst33342 staining based analysis; assay type: ADME, cell-based; conditions: hct-116, 1 h
Outline: (§3)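 Pretreatment of live HCT116 cells: FCCP 1 uM for 20 min, cyclosporin A 1 uM for 24 h, DMOG 100 uM for 24 h, or MitoPDS at several concentrations for 3 h (applied after dye loading). Cells loaded with ligand 4 uM (excitation 488 nm) for 1 h and Hoechst33342 1 uM for 30 min. Red foci counted by confocal imaging in 100 cells. Mean ± SEM, t test.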

HCT-116 [13] = assay: Downregulation of ND4 mRNA level in human HCT-116 cells at 0 to 4 uM measured after 48 hrs by qRT-PCR analysis; assay type: functional, cell-based; conditions: dose 0-4 µM
Cell membrane = assay: Induction of mitochondrial membrane potential depolarization in human HCT-116 cells assessed as […] in TMRE fluorescence incubated for 48 hrs by TMRE staining based analysis; assay type: cell membranes; conditions: dose <= 4.0 µM
HeLa = assay: Antiproliferative activity against human HeLa cells measured after 48 hrs by MTT assay; assay type: functional, cell-based
Outline: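 Cells exposed to the ligands for 48 h. Viability was read by MTT, and the IC50 was derived from the response.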

HCT-116 [14] = assay: Downregulation of mitochondrial respiratory chain complex-IV level in human HCT-116 cells at upto 4 uM measured after 48 hrs by Western blot analysis; assay type: functional, cell-based
Quadruplex DNA [15] = assay: Binding affinity to mito 0.5-16 G4 DNA (unknown origin) assessed as increase in fluorescence intensity by fluorescence spectrophotometric analysis; assay type: nucleic-acid assay
Outline: (§4)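 Oligonucleotides were pre-annealed at 95 °C for 10 min, then cooled slowly. Ligand (5 uM) was mixed with 20 uM DNA in buffer. Emission was collected over 550–800 nm, and enhancement was taken at 650 nm as F/F0.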

HCT-116 [16] = assay: Antitumor activity against human HCT-116 cells xenografted in Balb/c nude mouse model assessed as inhibition of tumor growth at 5 mg/kg, iv administered every two days for 16 days; assay type: functional, organism-based; conditions: time 16.0 day; outline: as §2
HCT-116 [17] = assay: Upregulation of p53 level in human HCT-116 cells at upto 4 uM measured after 72 hrs by Western blot analysis; assay type: functional, cell-based
[18] = Drug localization in human HCT-116 cells by measuring red foci at 4 uM incubated for 1 hr in presence of DMOG by hoechst33342 staining based analysis; assay type: ADME, cell-based; conditions: hct-116, 1 h; outline: as §3
DNA [19] = assay: Binding affinity to SS19 DNA (non-G4 DNA) (unknown origin) assessed as dissociation constant measured upto 150 secs by isothermal titration calorimetry assay; assay type: nucleic-acid assay
DNA [20] = assay: Binding affinity to SS19 DNA (non-G4 DNA) (unknown origin) assessed as increase in fluorescence intensity by fluorescence spectrophotometric analysis; assay type: nucleic-acid assay; outline: as §4
[21] = Toxicity in BALB/c nude mouse assessed as effect on liver at 5 mg/kg, iv measured after 16 hrs post injection by H and E staining based analysis; assay type: organism-based; conditions: in vivo
[22] = Toxicity in BALB/c nude mouse assessed as change in mean platelet volume at 5 mg/kg, iv administered every two days for 16 days; assay type: organism-based; conditions: in vivo, 384 h, time 16 day; outline: as §1

Drug uptake [3]: Active | Activity (Quadruplex DNA [8]): Active | Drug uptake [9]: Active | Activity (Quadruplex DNA [11]): Active | Drug uptake [12]: Not Active | Activity (Cell membrane): Dose-Dependent Effect | IC50 (HeLa): 23.5 µM | Activity (Quadruplex DNA [15]): Active | Drug uptake [18]: Not Active | Kd (DNA [19]): > 4.7 µM | Activity (DNA [20]): inactive
SMILES: C(=C\c1ccc2ccccc2[n+]1CCCCCCCC[n+]1c(/C=C/c2ccc(N3CCCCC3)cc2)ccc2ccccc21)/c1ccc(N2CCCCC2)cc1.[I-].[I-]
Activity [1]: Non-Toxic | Activity [2]: Non-Toxic | Activity (HCT-116 [4]): 70% | Activity (HCT-116 [5]): Active | inhibition (INH) (HCT-116 [6]): 40% | Activity (HCT-116 [7]): Active | Activity (HCT-116 [10]): Active | Activity (HCT-116 [13]): Active | Activity (HCT-116 [14]): Active | Activity (HCT-116 [16]): Active | Activity (HCT-116 [17]): Active | Activity [21]: Non-Toxic | Activity [22]: Non-Toxic
